ChEMBL document CHEMBL5634116, “Strategies for developing retinoic acid receptor alpha-selective antagonists as novel agents for male contraception” (Eur J Med Chem, 2023)

Legend:
[1] = target: T1, Retinoic acid receptor beta (Homo sapiens, UniProt P10826); assay: Antagonist activity at recombinant human RAR-beta expressed in mammalian cells in presence of ATRA by luciferase reporter gene based transactivation assay; assay type: cell-based
T1 sequence (P10826 whole entry): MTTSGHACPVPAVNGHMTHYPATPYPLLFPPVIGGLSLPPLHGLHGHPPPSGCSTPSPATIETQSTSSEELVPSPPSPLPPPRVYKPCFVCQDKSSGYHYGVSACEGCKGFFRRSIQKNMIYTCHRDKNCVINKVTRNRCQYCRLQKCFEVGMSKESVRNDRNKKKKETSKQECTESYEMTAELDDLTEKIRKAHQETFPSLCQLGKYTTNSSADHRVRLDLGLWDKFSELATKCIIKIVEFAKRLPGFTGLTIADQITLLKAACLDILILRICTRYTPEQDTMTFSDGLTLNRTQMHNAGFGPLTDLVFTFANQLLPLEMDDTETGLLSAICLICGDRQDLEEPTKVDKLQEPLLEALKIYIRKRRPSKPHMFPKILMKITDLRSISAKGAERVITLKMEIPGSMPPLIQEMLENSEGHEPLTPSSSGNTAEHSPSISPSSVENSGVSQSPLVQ

[2] = target: T2, Retinoic acid receptor alpha (Homo sapiens, UniProt P10276); assay: Antagonist activity at recombinant human RAR-alpha expressed in mammalian cells in presence of 9-cis-RA by luciferase reporter gene based transactivation assay; assay type: cell-based
T2 sequence (P10276 whole entry): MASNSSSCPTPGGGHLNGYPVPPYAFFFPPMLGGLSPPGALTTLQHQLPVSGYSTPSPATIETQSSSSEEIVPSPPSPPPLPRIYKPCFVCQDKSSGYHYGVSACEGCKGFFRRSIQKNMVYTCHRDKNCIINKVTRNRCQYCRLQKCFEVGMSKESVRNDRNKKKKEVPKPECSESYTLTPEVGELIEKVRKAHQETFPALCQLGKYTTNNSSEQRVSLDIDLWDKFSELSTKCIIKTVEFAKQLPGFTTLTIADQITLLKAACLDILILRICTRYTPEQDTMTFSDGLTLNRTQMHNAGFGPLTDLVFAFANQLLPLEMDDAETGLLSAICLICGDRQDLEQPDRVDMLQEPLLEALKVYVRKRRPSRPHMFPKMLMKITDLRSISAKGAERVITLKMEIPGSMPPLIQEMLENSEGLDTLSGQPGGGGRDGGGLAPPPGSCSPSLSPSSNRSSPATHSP
How it was run: (§1)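 Compounds 8-point dose response in triplicate, DMSO final 0.4%; overnight at 37 °C, 5% CO2; luminescence after 30 min detection reagent. IC50 by four-parameter logistic fit; agonist-free wells set background.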

[3] = target: T3, Retinoic acid receptor gamma (Homo sapiens, UniProt P13631); assay: Antagonist activity at recombinant human RAR-gamma expressed in mammalian cells in presence of ATRA by luciferase reporter gene based transactivation assay; assay type: cell-based; how it was run: as §1
T3 sequence (P13631 whole entry): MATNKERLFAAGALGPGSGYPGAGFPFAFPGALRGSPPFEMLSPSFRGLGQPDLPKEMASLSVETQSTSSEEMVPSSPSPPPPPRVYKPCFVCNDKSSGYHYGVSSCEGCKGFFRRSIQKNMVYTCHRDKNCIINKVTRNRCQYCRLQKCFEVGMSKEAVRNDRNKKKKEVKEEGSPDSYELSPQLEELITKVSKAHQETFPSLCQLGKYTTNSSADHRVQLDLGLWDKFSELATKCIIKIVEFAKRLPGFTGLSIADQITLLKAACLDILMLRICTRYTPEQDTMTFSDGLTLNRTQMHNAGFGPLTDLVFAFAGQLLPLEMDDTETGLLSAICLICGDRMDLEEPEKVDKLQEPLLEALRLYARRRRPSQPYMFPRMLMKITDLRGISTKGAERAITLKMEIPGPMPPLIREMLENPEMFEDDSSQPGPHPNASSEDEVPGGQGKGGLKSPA

[4] = target: T4, Retinoic acid receptor gamma (Homo sapiens) (UniProt P13631); assay: Agonist activity at recombinant human RAR-gamma expressed in mammalian cells by luciferase reporter gene based transactivation assay relative to control; assay type: cell-based
T4 sequence (whole entry): T3 sequence (P13631 whole entry)
How it was run: (§2)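 Transactivation in proprietary reporter cells expressing recombinant human RAR subtype with RARE-linked beetle luciferase. Compounds in DMSO (final 0.4%), 8-point dose response in triplicate; cells added, incubated overnight at 37 °C, 5% CO2, then luciferase reagent 30 min r.t., luminescence read.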

[5] = target: T2, Retinoic acid receptor alpha
[6] = target: T3, Retinoic acid receptor gamma; assay: Agonist activity at recombinant human RAR-gamma expressed in mammalian cells by luciferase reporter gene based transactivation assay; assay type: cell-based
How it was run: (§3)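 Human RAR-subtype luciferase reporter cells (RARE-driven). Compounds in DMSO (final 0.4%) tested as 8-point dose response in triplicate. Incubated overnight at 37 °C in 5% CO2, then detection reagent 30 min at r.t. and luminescence measured. EC50 by four-parameter logistic fit, mean ± SEM from geometric mean of log EC50 across independent experiments.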

[7] = target: T5, Retinoic acid receptor alpha (Homo sapiens) (UniProt P10276); assay: Agonist activity at recombinant human RAR-alpha expressed in mammalian cells by luciferase reporter gene based transactivation assay relative to control; assay type: cell-based; how it was run: as §2
T5 sequence (whole entry): T2 sequence (P10276 whole entry)

[8] = target: T6, Retinoic acid receptor beta (Homo sapiens) (UniProt P10826); assay: Agonist activity at recombinant human RAR-beta expressed in mammalian cells by luciferase reporter gene based transactivation assay relative to control; assay type: cell-based; how it was run: as §2
T6 sequence (whole entry): T1 sequence (P10826 whole entry)

[9] = target: T1, Retinoic acid receptor beta; assay: Agonist activity at recombinant human RAR-beta expressed in mammalian cells by luciferase reporter gene based transactivation assay; assay type: cell-based; how it was run: as §3

Row | SMILES | IC50 [1] | IC50 [2] | IC50 [3] | other results
1 | CC1(C)CC=C(c2ccc(N3CCOCC3)cc2)c2cc(C(=O)Nc3ccc(C(=O)O)cc3)ccc21 | > 3.3 µM | 1.1 µM | 1.5 µM | –
2 | Cc1ccc(C2=CCC(C)(C)c3ccc(N4CCc5cc(C(=O)O)ccc5C4)cc32)cc1 | 0.35 µM | > 3.3 µM | > 3.3 µM | –
3 | CC1(C)CC=C(c2ccc(N3CCOCC3)cc2)c2cc(NC(=O)Nc3ccc(C(=O)O)cc3)ccc21 | > 3.3 µM | > 3.3 µM | > 3.3 µM | –
4 | CC1(C)CC=C(c2ccccc2)c2cc(C(=O)NCc3ccc(C(=O)O)cc3)ccc21 | > 3.3 µM | > 3.3 µM | > 3.3 µM | –
5 | CC1(C)CC=C(c2ccc(N3CCOCC3)cc2)c2cc(NC(=O)c3ccc(C(=O)O)cc3)ccc21 | 0.73 µM | > 3.3 µM | > 3.3 µM | –
6 | CC1(C)CC=C(c2ccccc2)c2cc(/C=C/c3ccc(C(=O)O)cc3)ccc21 | – | 0.0094 µM | 0.0075 µM | Emax [4]: 26%; IC50 [5]: ~0.01 µM; EC50 [6]: 0.12 µM
7 | CC1(C)CC=C(c2ccc(CN3CCOCC3)cc2)c2cc(NC(=O)c3ccc(C(=O)O)cc3)ccc21 | > 3.3 µM | 1.5 µM | > 3.3 µM | –
8 | Cc1ccc(C2=CCC(C)(C)c3ccc(C(=O)Nc4ccc(C(=O)O)cc4)cc32)cc1 | > 3.3 µM | 0.029 µM | 2.6 µM | Emax [7]: 9%; Emax ([8]; filed as agonist): 46%; Emax [4]: 15%; EC50 [9]: 0.055 µM; EC50 [6]: > 3.3 µM
9 | Cc1ccc(C2=CCC(C)(C)c3ccc(-c4ccc5cc(C(=O)O)ccc5n4)cc32)cc1 | 0.021 µM | > 3.3 µM | 0.13 µM | –
10 | Cc1ccc(C2=CC(C)(C)Oc3ccc(S(=O)(=O)Nc4cc(F)c(C(=O)O)c(F)c4)cc32)cc1 | > 3.3 µM | > 3.3 µM | > 3.3 µM | –
11 | Cc1ccc(C2=CC(C)(C)Oc3c(Br)cc(S(=O)(=O)Nc4ccc(C(=O)O)cc4)cc32)cc1 | > 3.3 µM | > 3.3 µM | > 3.3 µM | –

Further lines, with some results ahead:

Row | IC50 [1] | IC50 [2] | IC50 [3] | SMILES | other results
12 | > 3.3 µM | > 3.3 µM | > 3.3 µM | Cc1ccc(C2=CCC(C)(C)c3ccc(C(=O)NCc4ccc(C(=O)O)cc4)cc32)cc1 | –
13 | > 3.3 µM | 0.43 µM | > 3.3 µM | Cc1ccc(C2=CCC(C)(C)c3ccc(C(=O)Nc4cc(F)c(C(=O)O)c(F)c4)cc32)cc1 | –
14 | > 3.3 µM | > 3.3 µM | > 3.3 µM | CC1(C)CC=C(c2ccc(C(=O)N3CCOCC3)cc2)c2cc(NC(=O)c3ccc(C(=O)O)cc3)ccc21 | –
15 | 0.84 µM | > 3.3 µM | > 3.3 µM | Cc1ccc(C2=CCC(C)(C)c3ccc(NC(=O)Nc4ccc(C(=O)O)cc4)cc32)cc1 | –
16 | > 3.3 µM | > 3.3 µM | > 3.3 µM | CC1(C)CC=C(c2ccc(N3CCOCC3)cc2)c2cc(NC(=O)c3ccc(C(=O)O)c([N+](=O)[O-])c3)ccc21 | –
17 | 0.26 µM | 0.27 µM | 2.7 µM | CC1(C)CC=C(c2cnc3ccccc3c2)c2cc(C(=O)Nc3ccc(C(=O)O)cc3)ccc21 | –
18 | > 3.3 µM | 0.14 µM | > 3.3 µM | CC1(C)CC=C(c2ccccc2)c2cc(C(=O)Nc3ccc(C(=O)O)cc3)ccc21 | Emax [7]: 4%; Emax ([8]; filed as agonist): 150%; Emax ([4]; filed as agonist): 47%; EC50 [9]: 0.025 µM; EC50 [6]: 0.56 µM
19 | > 3.3 µM | 0.44 µM | > 3.3 µM | CC1(C)CC=C(c2cccs2)c2cc(C(=O)Nc3ccc(C(=O)O)cc3)ccc21 | Emax [7]: 3%; Emax ([8]; filed as agonist): 167%; EC50 [9]: 0.015 µM
20 | > 3.3 µM | > 3.3 µM | > 3.3 µM | Cc1ccc(C2=CC(C)(C)Oc3ccc(S(=O)(=O)Nc4ccc(C(=O)O)cc4)cc32)cc1 | –
21 | 0.173 µM | 0.52 µM | > 3.3 µM | CC1(C)CC=C(c2ccc(CN3CCOCC3)cc2)c2cc(C(=O)Nc3ccc(C(=O)O)cc3)ccc21 | Emax [7]: 0%; Emax [8]: 0%; Emax [4]: 0%
22 | > 3.3 µM | > 3.3 µM | > 3.3 µM | Cc1ccc(C2=CC(C)(C)Oc3ccc(NS(=O)(=O)c4ccc(C(=O)O)cc4)cc32)cc1 | –
23 | > 3.3 µM | > 3.3 µM | > 3.3 µM | CC1(C)CC=C(c2ccccc2)c2cc(NC(=O)Nc3ccc(C(=O)O)cc3)ccc21 | –
24 | > 3.3 µM | > 3.3 µM | > 3.3 µM | Cc1ccc(C2=CCC(C)(C)c3ccc(C(=O)N4CCc5cc(C(=O)O)ccc5C4)cc32)cc1 | –
25 | > 3.3 µM | > 3.3 µM | > 3.3 µM | Cc1ccc(C2=CC(C)(C)Oc3c(Br)cc(S(=O)(=O)Nc4cc(F)c(C(=O)O)c(F)c4)cc32)cc1 | –
